Data reported in ChEMBL document CHEMBL1153804, “Optimization of a series of quinazolinone-derived antagonists of CXCR3” (Bioorg Med Chem Lett, 2009).
Changes are numbered by the printed parent chain.

What was measured:
[1] = molecular target: T1, C-X-C chemokine receptor type 3 (Homo sapiens, UniProt P49682); experiment: Displacement of [125I]-1P10 from human CXCR3 expressed in PBMC after 2 hrs in RPMI buffer by scintillation counting
T1 sequence (P49682 whole entry): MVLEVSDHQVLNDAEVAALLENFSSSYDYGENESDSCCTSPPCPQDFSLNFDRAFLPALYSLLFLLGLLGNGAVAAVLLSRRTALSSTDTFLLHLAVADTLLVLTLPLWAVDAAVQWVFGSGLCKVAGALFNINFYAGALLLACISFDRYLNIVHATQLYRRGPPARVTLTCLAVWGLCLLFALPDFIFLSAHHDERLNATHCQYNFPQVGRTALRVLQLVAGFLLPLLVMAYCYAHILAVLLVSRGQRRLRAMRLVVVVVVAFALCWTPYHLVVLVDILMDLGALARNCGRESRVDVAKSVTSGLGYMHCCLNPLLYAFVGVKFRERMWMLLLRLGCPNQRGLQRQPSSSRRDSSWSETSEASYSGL

[2] = molecular target: T2, C-X-C chemokine receptor type 3 (Rattus norvegicus, UniProt Q9JII9); experiment: Displacement of [125I]-IP10 from rat CXCR3 expressed in human PBMC after 2 hrs in RPMI buffer by scintillation counting
T2 sequence (Q9JII9 whole entry): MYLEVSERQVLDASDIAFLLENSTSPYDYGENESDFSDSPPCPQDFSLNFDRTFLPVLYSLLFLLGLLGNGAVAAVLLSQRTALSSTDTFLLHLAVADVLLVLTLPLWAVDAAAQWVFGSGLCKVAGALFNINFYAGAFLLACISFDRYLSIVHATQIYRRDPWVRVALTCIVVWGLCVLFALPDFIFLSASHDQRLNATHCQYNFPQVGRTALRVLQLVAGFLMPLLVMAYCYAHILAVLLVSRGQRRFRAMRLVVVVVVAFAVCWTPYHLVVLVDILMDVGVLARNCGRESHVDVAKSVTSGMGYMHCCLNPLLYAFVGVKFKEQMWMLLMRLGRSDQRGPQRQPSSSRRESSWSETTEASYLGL
Method in brief: (§1)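 PBMC bearing CXCR3 were co-incubated with antagonist and recombinant human [125I]-IP10 for 2 h at room temperature in RPMI-1640 (no phenol red) with 0.5% BSA. Cells were harvested onto filter plates and bound radioactivity was counted by scintillation. IC50 values are means of three experiments.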

[3] = molecular target: T3, C-X-C chemokine receptor type 3 (Mus musculus, UniProt O88410); experiment: Displacement of [125I]-IP10 from mouse CXCR3 expressed in human PBMC after 2 hrs in RPMI buffer by scintillation counting; method in brief: as §1
T3 sequence (O88410 whole entry): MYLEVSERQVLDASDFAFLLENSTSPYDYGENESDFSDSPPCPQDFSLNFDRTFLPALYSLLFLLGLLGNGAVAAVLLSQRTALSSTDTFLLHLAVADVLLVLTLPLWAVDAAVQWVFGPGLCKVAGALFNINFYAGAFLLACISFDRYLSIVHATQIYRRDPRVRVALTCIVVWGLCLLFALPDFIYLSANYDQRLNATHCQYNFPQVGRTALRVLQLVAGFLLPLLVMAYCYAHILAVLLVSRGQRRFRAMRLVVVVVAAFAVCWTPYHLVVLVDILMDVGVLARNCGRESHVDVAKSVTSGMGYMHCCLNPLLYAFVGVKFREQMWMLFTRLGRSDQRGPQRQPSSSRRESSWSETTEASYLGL

[4] = molecular target: T4, C-X-C chemokine receptor type 3 (Canis lupus familiaris, UniProt Q5KSK8); experiment: Displacement of [125I]-IP10 from dog CXCR3 expressed in human PBMC after 2 hrs in RPMI buffer by scintillation counting; method in brief: as §1
T4 sequence (Q5KSK8 whole entry): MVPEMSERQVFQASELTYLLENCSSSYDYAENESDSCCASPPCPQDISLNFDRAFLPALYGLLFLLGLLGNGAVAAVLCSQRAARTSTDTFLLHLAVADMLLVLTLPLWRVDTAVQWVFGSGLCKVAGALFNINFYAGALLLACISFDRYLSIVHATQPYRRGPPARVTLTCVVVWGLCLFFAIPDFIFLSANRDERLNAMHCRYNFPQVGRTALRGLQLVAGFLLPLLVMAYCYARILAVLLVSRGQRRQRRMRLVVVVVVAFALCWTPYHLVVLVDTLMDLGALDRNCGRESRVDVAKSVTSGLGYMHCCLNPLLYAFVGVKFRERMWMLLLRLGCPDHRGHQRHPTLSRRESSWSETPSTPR

CXC chemokine receptor 3 = molecular target: T5, CXC chemokine receptor 3 (Macaca mulatta, UniProt B8PY99); experiment: Displacement of [125I]-IP10 from rhesus monkey CXCR3 expressed in human PBMC after 2 hrs in RPMI buffer by scintillation counting; method in brief: as §1
T5 sequence (B8PY99 whole entry): T1 sequence (P49682 whole entry) with T83A, V259A

[5] = Clearance in rat at 0.5 mg/kg, iv; type: ADME, organism-based; set-up: dose 0.5 mg/kg, route intravenous; conditions: in vivo
[6] = Clearance in mouse at 0.5 mg/kg, iv; type: ADME, organism-based; set-up: dose 0.5 mg/kg, route intravenous; conditions: in vivo
[7] = Clearance in dog at 1 mg/kg, iv; type: ADME, organism-based, Canis lupus familiaris; set-up: dose 1 mg/kg, route intravenous; conditions: in vivo
[8] = Clearance in cynomolgus monkey at 1 mg/kg, iv; type: ADME, organism-based, Macaca fascicularis; set-up: dose 1 mg/kg, route intravenous; conditions: in vivo
[9] = Mean residence time in rat at 0.5 mg/kg, iv; type: ADME, organism-based; set-up: dose 0.5 mg/kg, route intravenous; conditions: in vivo
[10] = Mean residence time in mouse at 0.5 mg/kg, iv; type: ADME, organism-based; set-up: dose 0.5 mg/kg, route intravenous; conditions: in vivo
[11] = Mean residence time in dog at 1 mg/kg, iv; type: ADME, organism-based, Canis lupus familiaris; set-up: dose 1 mg/kg, route intravenous; conditions: in vivo
[12] = Mean residence time in cynomolgus monkey at 1 mg/kg, iv; type: ADME, organism-based, Macaca fascicularis; set-up: dose 1 mg/kg, route intravenous; conditions: in vivo
[13] = Volume of distribution at steady state in rat at 0.5 mg/kg, iv; type: ADME, organism-based; set-up: dose 0.5 mg/kg, route intravenous; conditions: in vivo, read-out: Vdss
[14] = Volume of distribution at steady state in cynomolgus monkey at 1 mg/kg, iv; type: ADME, organism-based, Macaca fascicularis; set-up: dose 1 mg/kg, route intravenous; conditions: in vivo, read-out: Vdss
[15] = Oral bioavailability in rat at 2 mg/kg; type: ADME, organism-based; conditions: in vivo
[16] = Oral bioavailability in mouse at 2 mg/kg; type: ADME, organism-based; conditions: in vivo
[17] = Oral bioavailability in dog at 2.5 mg/kg; type: ADME, organism-based, Canis lupus familiaris; conditions: in vivo
Cytochrome P450 3A4 = Cytochrome P450 3A4 (Homo sapiens, UniProt P08684); experiment: Inhibition of CYP3A4; type: ADME
Cytochrome P450 2C9 = Cytochrome P450 2C9 (Homo sapiens, UniProt P11712); experiment: Inhibition of CYP2C9; type: ADME
Blood [18] = experiment: Drug level in bleomycin-induced mouse blood at 10 mg/mL, sc; type: ADME, tissue-based
Blood [19] = experiment: Drug level in bleomycin-induced mouse blood at 3 mg/mL, sc; type: ADME, tissue-based
Blood [20] = experiment: Drug level in bleomycin-induced mouse blood at 1 mg/mL, sc; type: ADME, tissue-based

Sequence of Cytochrome P450 2C9 (P11712 whole entry): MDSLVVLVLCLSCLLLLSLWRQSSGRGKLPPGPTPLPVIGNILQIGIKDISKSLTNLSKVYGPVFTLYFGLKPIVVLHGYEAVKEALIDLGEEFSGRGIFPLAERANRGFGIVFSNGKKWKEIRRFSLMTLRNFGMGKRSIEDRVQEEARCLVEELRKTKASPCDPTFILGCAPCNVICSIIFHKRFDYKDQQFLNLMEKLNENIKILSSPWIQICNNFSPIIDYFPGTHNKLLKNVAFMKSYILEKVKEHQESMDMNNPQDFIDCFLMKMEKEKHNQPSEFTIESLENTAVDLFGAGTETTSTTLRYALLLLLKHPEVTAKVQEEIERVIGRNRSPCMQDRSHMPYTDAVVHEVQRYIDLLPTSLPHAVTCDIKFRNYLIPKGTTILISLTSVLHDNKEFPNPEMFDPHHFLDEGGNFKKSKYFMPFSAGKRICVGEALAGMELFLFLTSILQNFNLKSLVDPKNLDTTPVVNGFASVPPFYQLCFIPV
Sequence of Cytochrome P450 3A4 (P08684 whole entry): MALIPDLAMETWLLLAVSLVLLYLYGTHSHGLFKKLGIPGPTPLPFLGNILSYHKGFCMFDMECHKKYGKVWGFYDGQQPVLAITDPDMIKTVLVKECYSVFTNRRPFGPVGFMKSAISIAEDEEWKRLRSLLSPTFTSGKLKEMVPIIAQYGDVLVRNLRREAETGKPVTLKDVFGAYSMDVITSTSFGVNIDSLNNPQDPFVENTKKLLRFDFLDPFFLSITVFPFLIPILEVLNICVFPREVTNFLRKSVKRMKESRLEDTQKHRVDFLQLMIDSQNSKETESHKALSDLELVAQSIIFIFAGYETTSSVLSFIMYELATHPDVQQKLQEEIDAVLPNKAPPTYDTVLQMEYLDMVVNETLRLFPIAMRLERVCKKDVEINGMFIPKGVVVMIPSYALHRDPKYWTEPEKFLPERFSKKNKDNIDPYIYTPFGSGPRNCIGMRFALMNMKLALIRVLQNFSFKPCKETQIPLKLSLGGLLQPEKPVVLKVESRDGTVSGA

IC50 [1]: 1 nM
IC50 [2]: 4 nM
IC50 [3]: 3 nM
IC50 [4]: 5 nM
IC50 (CXC chemokine receptor 3): 2 nM
clearance [5]: 65 mL/min/kg
clearance [6]: 13 mL/min/kg
clearance [7]: 7.5 mL/min/kg
clearance [8]: 14.5 mL/min/kg
MRT [9]: 0.65 h
MRT [10]: 1.1 h
MRT [11]: 2.5 h
MRT [12]: 1.6 h
Vd [13]: 2.5 L/kg
Vd [14]: 1.4 L/kg
bioavailability [15]: 26%
bioavailability [16]: 84%
bioavailability [17]: 25%
Activity (Cytochrome P450 3A4): Active
Activity (Cytochrome P450 2C9): Active
Drug uptake (Blood [18]): 35 ng/mL
Drug uptake (Blood [19]): 18 ng/mL
Drug uptake (Blood [20]): 11 ng/mL
SMILES: CCS(=O)(=O)CCN(C(=O)Cc1ccc(F)c(C(F)(F)F)c1)[C@H](C)c1nc2ncccc2c(=O)n1-c1ccc(OCC(F)(F)F)cc1
